# Measurements published in ChEMBL document CHEMBL1143291, “Synthesis and structure-activity relationships of novel, substituted 5,6-dihydrodibenzo[a,g]quinolizinium P2X7 antagonists” (Bioorg Med Chem Lett, 2009).
# Active and inactive are the calls of the source. No cut-off for these calls is given here.
# Assays:
# [1] = tested on: THP-1; assay: Inhibition of Bz-ATP-induced IL1-beta release in LPS/IFN-gamma-differentiated human THP1 cells at 1 uM by ELISA; type: functional
# How it was run: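 THP-1 cells were differentiated for 3 h with 25 ng/ml LPS plus 10 ng/ml IFNγ. They were preincubated 30 min with 1 µM compound, then stimulated with 1 mM BzATP for 30 min. Supernatants were collected by centrifugation (1000 rpm, 5 min) and mature human IL-1β was measured by ELISA. Results are mean ± SD percent inhibition, n = 3.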
# [2] = biological target: T1, P2X purinoceptor 7 (Homo sapiens, UniProt Q99572); assay: Antagonist activity at human P2X7 receptor expressed in HEK293 cells assessed as inhibition of BzATP-induced fluorescent ethidium accumulation; type: functional, cell-based
# T1 sequence (Q99572 whole entry): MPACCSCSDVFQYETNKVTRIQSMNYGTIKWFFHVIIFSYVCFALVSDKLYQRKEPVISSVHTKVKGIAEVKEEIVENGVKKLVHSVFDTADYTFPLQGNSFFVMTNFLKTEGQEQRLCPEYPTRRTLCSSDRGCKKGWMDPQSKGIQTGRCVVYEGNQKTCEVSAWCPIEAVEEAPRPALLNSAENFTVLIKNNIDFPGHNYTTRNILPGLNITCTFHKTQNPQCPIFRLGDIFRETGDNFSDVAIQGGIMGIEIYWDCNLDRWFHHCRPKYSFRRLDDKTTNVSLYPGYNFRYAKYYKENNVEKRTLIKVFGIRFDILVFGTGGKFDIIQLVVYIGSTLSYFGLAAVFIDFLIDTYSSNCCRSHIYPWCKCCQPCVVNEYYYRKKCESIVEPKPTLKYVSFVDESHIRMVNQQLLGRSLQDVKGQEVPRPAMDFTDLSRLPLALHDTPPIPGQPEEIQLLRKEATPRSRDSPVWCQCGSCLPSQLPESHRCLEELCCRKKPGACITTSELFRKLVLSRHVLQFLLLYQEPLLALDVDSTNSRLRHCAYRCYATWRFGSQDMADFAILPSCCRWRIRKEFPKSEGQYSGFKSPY
# How it was run: (§1)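 Adherent HEK293 cells stably transfected with human P2X7 cDNA were preincubated 30 min with compound. They were then resuspended at 2.5 × 10^6 cells/ml in 20 mM HEPES pH 7.4 with 140 mM KCl, 5 mM glucose, 1 mM EDTA and 0.1 mM ethidium bromide. BzATP was added to 1 mM for 120 min at 37 °C. Ethidium uptake was read by fluorescence (ex 530/20, em 590/20 nm).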
# [3] = tested on: THP-1; assay: Inhibition of Bz-ATP-induced IL1-beta release in LPS/IFN-gamma-differentiated human THP1 cells by ELISA; type: functional, cell-based
# How it was run: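 Full concentration–response curves used THP-1 cells differentiated for 3 h with 25 ng/ml LPS and 10 ng/ml IFNγ. Cells were preincubated 30 min with compound, then stimulated 30 min with 1 mM BzATP. Mature IL-1β in the centrifuged supernatant was quantified by ELISA.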
# [4] = biological target: T2, P2X purinoceptor 7 (Homo sapiens) (UniProt Q99572); assay: Antagonist activity at human P2X7 receptor expressed in HEK293 cells assessed as inhibition of BzATP-induced fluorescent ethidium accumulation at 8 uM; type: functional, cell-based; how it was run: as §1
# T2 sequence (whole entry): T1 sequence (Q99572 whole entry)
SMILES,inhibition at 1 µM [1],IC50 [2],other results
CN([C@@H](Cc1ccc(OS(=O)(=O)c2cccc3cnccc23)cc1)C(=O)N1CCN(c2ccccc2)CC1)S(=O)(=O)c1cccc2cnccc12,79%,340 nM,IC50 [3]: 81 nM
CCc1c2[n+](cc3c(OCc4cccc([N+](=O)[O-])c4C)c(OC)ccc13)CCc1cc(OC)c(OC)cc1-2,–,5400 nM,–
CCc1c2[n+](cc3c(OCc4ccc(F)cc4C(F)(F)F)c(OC)ccc13)CCc1cc(OC)c(OC)cc1-2,13%,820 nM,–
COc1ccc2cc3[n+](cc2c1OC)CCc1cc2c(cc1-3)OCO2,–,–,inhibition [4]: 7.03%
CC[C@@H]1c2ccc(OC)c(OC)c2CN2CCc3cc4c(cc3[C@H]12)OCO4 (racemic),34%,560 nM,–
C=CCc1c2[n+](cc3c(OC)c(OC)ccc13)CCc1cc3c(cc1-2)OCO3,71%,440 nM,–
CCc1c2[n+](cc3c(OCc4cc([N+](=O)[O-])ccc4OC)c(OC)ccc13)CCc1cc(OC)c(OC)cc1-2,42%,420 nM,–
CCc1c2[n+](cc3c(OC)c(OC)ccc13)CCc1cc3c(cc1-2)OCO3,73%,350 nM,–
COc1cc(Cc2c3[n+](cc4c(OC)c(OC)ccc24)CCc2cc4c(cc2-3)OCO4)cc(OC)c1,39%,260 nM,–
COc1cc2c(cc1OC)-c1c(CC3CCCCC3)c3ccc(OC)c(OC)c3c[n+]1CC2,17%,1120 nM,–
CCc1c2[n+](cc3c(OCc4cc(C)ccc4C)c(OC)ccc13)CCc1cc(OC)c(OC)cc1-2,8%,1530 nM,–
CCCc1c2[n+](cc3c(OC)c(OC)ccc13)CCc1cc(OC)c(OC)cc1-2,–,500 nM,–
CCc1c2[n+](cc3c(OCc4cc(C)ccc4[N+](=O)[O-])c(OC)ccc13)CCc1cc(OC)c(OC)cc1-2,40%,730 nM,–
CCCC(I)c1c2[n+](cc3c(OC)c(OC)ccc13)CCc1cc3c(cc1-2)OCO3 (centres undefined),54%,420 nM,–
CCc1c2[n+](cc3c(OCc4ccc(-c5ccccc5)cc4)c(OC)ccc13)CCc1cc(OC)c(OC)cc1-2,–,3220 nM,Activity [1]: inactive
CCc1c2[n+](cc3c(OCc4ccc(OCc5ccccc5)cc4)c(OC)ccc13)CCc1cc(OC)c(OC)cc1-2,–,2810 nM,Activity [1]: inactive
CCc1c2[n+](cc3c(OCc4ccc(Br)cc4)c(OC)ccc13)CCc1cc(OC)c(OC)cc1-2,5%,2600 nM,–
CCc1c2[n+](cc3c(OCc4cccc(Cl)c4)c(OC)ccc13)CCc1cc(OC)c(OC)cc1-2,7%,2660 nM,–
CCc1c2[n+](cc3c(OCc4ccc(Cl)nc4)c(OC)ccc13)CCc1cc(OC)c(OC)cc1-2,33%,4410 nM,–
CCc1c2[n+](cc3c(OCc4cc(OC)c(OC)cc4[N+](=O)[O-])c(OC)ccc13)CCc1cc(OC)c(OC)cc1-2,83%,170 nM,IC50 [3]: 175 nM
COc1cc2c(cc1OC)-c1cc3ccc(OC)c(OC)c3c[n+]1CC2,–,–,Activity [4]: inactive
CCc1c2[n+](cc3c(OCc4ccccc4C)c(OC)ccc13)CCc1cc(OC)c(OC)cc1-2,–,5020 nM,Activity [1]: inactive
COc1ccc2c(c[n+](C)c3c4cc5c(cc4ccc23)OCO5)c1OC,–,–,Activity [1]: inactive
CCc1c2[n+](cc3c(OCc4ccc(C(C)(C)C)cc4)c(OC)ccc13)CCc1cc(OC)c(OC)cc1-2,33%,1260 nM,–
COc1ccc2c(Cc3c(F)cccc3Cl)c3[n+](cc2c1OC)CCc1cc2c(cc1-3)OCO2,50%,400 nM,–
CCc1c2[n+](cc3c(OCc4ccccc4C(F)(F)F)c(OC)ccc13)CCc1cc(OC)c(OC)cc1-2,13%,2560 nM,–
